From PubChem BioAssay
Shown are actives, neighbours in structure and some others; about 2.8% of the full set was active somewhere.
ARFGAP1 inh: inhibits rat ARF GTPase activating protein 1; Q62848; Arfgap1-stimulated ARF1 GTP hydrolysis, GDP FP detection; inhibition, % at 16.5 µM; actives 0.26% (n = 360,000); AID 651572;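 active means inhibition above a per-plate limit, mean inhibition of low control wells plus 3 SD, cut at about 25% in these data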;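 further: 0% = DMSO wells with enzyme and 100% = wells lacking Arfgap1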
Target sequence (Q62848 1-136 limits assumed): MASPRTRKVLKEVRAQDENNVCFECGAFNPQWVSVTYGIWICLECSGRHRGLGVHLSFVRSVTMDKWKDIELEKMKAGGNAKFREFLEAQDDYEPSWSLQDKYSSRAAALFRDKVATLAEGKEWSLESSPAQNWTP
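System: truncated rat Arfgap1 GAP domain / Medium: HEPES-based buffer, pH 7.5 / Also added: N-terminally truncated human ARF1-GTP substrate / Incubation: enzyme reaction 120 min at 25 °C after 20 min preincubation / Measured by: FP of antibody-bound GDP Alexa 633 tracer, ex 620/em 688 nm / Replicates: singlicate, each compound tested once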
pPAFAH inh: inhibitors of human plasma PAF acetylhydrolase (pPAFAH). Q13093. recombinant pPAFAH, FP-rhodamine probe fluorescence polarization. inhibition, % at 3.39 µM. actives 1.5% (n = 330,000). AID 463082;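 active means inhibition above the mean inhibition across the screen plus 3 SD, cut at about 25% in these data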;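 further: inhibitors block binding of the rhodamine activity-based probe so polarization drops; 0% = enzyme with DMSO and 100% = wells lacking pPAFAH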
PAFAH1B3 FP inh: inhibitors of human PAFAH1B3; Q15102; recombinant PAFAH1B3, FP-rhodamine probe, fluorescence polarization; inhibition, % at 3.39 µM; actives 0.28% (n = 340,000); AID 492972;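 active means inhibition above the screen-wide average of all tested compounds plus 3 SD, cut at about 25% in these data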;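 further: 0% = enzyme with DMSO only and 100% = wells lacking PAFAH1B3 protein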
ASAP1 inh: ASAP1 ArfGAP inhibition. actives 0.19% (n = 360,000). Q9ULH1. inhibition, % at 16.5 µM. ASAP1-stimulated ARF1 GTP hydrolysis, GDP FP detection; in the data active means inhibition above about 25%;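 further: 0% = vehicle with enzyme and substrate and 100% = no enzyme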
Target sequence (Q9ULH1 325-724 limits assumed): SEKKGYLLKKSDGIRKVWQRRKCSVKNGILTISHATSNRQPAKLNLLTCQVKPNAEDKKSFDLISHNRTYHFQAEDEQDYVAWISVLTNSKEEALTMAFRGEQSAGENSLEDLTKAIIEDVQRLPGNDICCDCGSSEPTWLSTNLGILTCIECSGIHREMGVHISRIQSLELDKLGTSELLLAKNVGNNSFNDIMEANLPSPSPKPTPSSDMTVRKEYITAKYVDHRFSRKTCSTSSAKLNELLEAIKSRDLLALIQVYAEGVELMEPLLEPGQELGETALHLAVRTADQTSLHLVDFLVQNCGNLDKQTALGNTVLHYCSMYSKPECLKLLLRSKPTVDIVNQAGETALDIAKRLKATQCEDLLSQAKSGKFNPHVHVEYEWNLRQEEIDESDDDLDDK
PAFAH1B2 inh: inhibitors of human PAFAH1B2. recombinant PAFAH1B2, FP-rhodamine activity probe, fluorescence polarization. inhibition, % at 3.39 µM. actives 1.2% (n = 340,000). P68402;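 active means inhibition above the mean of all tested compounds plus 3 SD, cut at about 24% in these data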;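 further: 0% = enzyme with DMSO and 100% = wells lacking PAFAH1B2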
PAFAH2 FP inh: PAFAH2 (human) inhibition; Q99487; recombinant PAFAH2, FP-rhodamine activity probe, fluorescence polarization; inhibition, % at 3.39 µM; actives 0.99% (n = 340,000); AID 492956;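 active means inhibition above the mean over all tested compounds plus 3 SD, cut at about 30% in these data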;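 further: inhibitors block probe labeling of enzyme so polarization drops; 0% = enzyme with DMSO and 100% = wells lacking PAFAH2 protein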
PAFAH2 confirm: confirmation of human PAFAH2 inhibitors; shares compounds with PAFAH2 FP inh; recombinant PAFAH2, FP-rhodamine activity probe, fluorescence polarization; inhibition, % at 3.39 µM; actives 65% (n = 2,300);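 active means mean inhibition over three repeats above a set limit taken from the earlier primary screen, cut at about 30% in these data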;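 further: inhibitor blocks binding of rhodamine activity probe so polarization falls; 0% = enzyme with DMSO and 100% = wells lacking PAFAH2 protein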
* marks the source's active call; other numbers are inactive results; nt = no result shown.

SMILES	ARFGAP1 inh	pPAFAH inh	PAFAH1B3 FP inh	ASAP1 inh	PAFAH1B2 inh	PAFAH2 FP inh	PAFAH2 confirm
Cc1cccc(NC(=O)COC(=O)c2ccccc2SCC(=O)N2CCCC2)c1	6	5	-2	-5	1	88*	74*
COc1cccc(/C=C/C(=O)OCC(=O)NC2CCCCCCC2)c1	17	14	1	-3	7	96*	82*
Cc1ccccc1NC(=O)COC(=O)c1ccc(S(C)(=O)=O)c([N+](=O)[O-])c1	10	11	-2	5	1	39*	13
CCC(=O)N1CCCC1(C)C(=O)Nc1cccc(Oc2ccccc2)c1 (centres undefined)	-10	nt	nt	-11	nt	nt	nt
CCc1nc2c(OCC(=O)c3ccc(F)cc3)cccn2c1N(C)C(=O)c1ccc(OC)cc1	10	nt	nt	0	nt	nt	nt
Cc1cnc(C(=O)OC(C)C(=O)Nc2ccc3c(c2)OCCO3)cn1 (centres undefined)	-2	-3	0	-6	-5	5	nt
Cc1ccsc1C(=O)OCC(=O)NC1CC1	-9	0	-5	5	-1	33*	13
COc1cc(C(c2oc(CO)cc(=O)c2O)c2oc(CO)cc(=O)c2O)cc(OC)c1OC	5	-4	0	17	1	3	nt
O=C(COC(=O)c1ccc2c(c1)OCCO2)NCCC1=CCCCC1	4	17	2	1	-1	58*	47*
O=C(COC(=O)c1cccc(N2C(=O)c3ccccc3C2=O)c1)Nc1ccccc1	1	15	7	-5	5	70*	71*
N/C(Cc1ccc(Cl)cc1)=N\OC(=O)c1ccccc1	-1	2	3	2	8	83*	76*
Cc1ccc(/C=c2\sc3nc(-c4ccco4)nn3c2=O)o1	nt	20	9	nt	5	39*	1
COc1ccc(Cl)cc1NC(=O)C/C(C)=N/NC(=O)c1ccc(O)cc1	19	nt	6	-14	5	3	nt
Fc1ccc(CSc2nnc(-c3cnccn3)n2Cc2ccco2)cc1	10	5	3	9	6	-5	nt
CC(C)n1c(N2CCN(C(=O)N3CCCCC3)CC2)nc2ccccc21	0	8	1	-17	7	33*	18
O=C(COC(=O)c1cccs1)NCc1ccco1	1	11	6	0	0	45*	29
CCN(CC)C(=O)CSc1nc2c(sc(=S)n2-c2ccccc2)c(=O)n1-c1ccccc1OC	-2	nt	3	8	0	37*	25
CCCCSc1nnc(-c2ccccc2N)c(=O)[nH]1	4	6	10	-1	11	0	nt
CC(C)Oc1ccc(S(=O)(=O)N2CCOCC2)cc1NC(=O)CN1C(=O)c2ccccc2C1=O	-12	nt	2	-4	-2	0	nt
CCNc1ccc(C(=O)OCC(=O)Nc2cc(C)on2)cc1[N+](=O)[O-]	-3	2	14	11	-2	31*	31*
Nc1ccccc1-c1nc2ccccc2c(=O)o1	-3	-6	13	-13	6	30*	21
Cc1ccc(C)c(NC(=O)COC(=O)c2ccc3c(c2)OCCO3)c1	-5	1	6	-11	1	53*	61*
COc1ccc(/C=C/C(=O)Nc2ccc3nc4n(c(=O)c3c2)CCCC4)cc1	1	-1	-1	3	11	2	nt
O=C1c2cccc(NCCCNCCO)c2C(=O)c2cccc(NCCCNCCO)c21	14	nt	-8	6	-8	-18	nt
C=CCSC1=N/C(=C\c2sccc2C)C(=O)S1	8	1	5	4	0	7	nt
SMILES	ARFGAP1 inh	pPAFAH inh	PAFAH1B3 FP inh	ASAP1 inh	PAFAH1B2 inh	PAFAH2 FP inh	PAFAH2 confirm
O=C(COC(=O)c1cccnc1Cl)Nc1cc(S(=O)(=O)N2CCCCC2)ccc1Cl	10	3	5	-10	1	28	nt
COc1ccc(S(=O)(=O)N2CCN(CC(=O)NC(Cc3ccccc3)C(C)=O)CC2)cc1 (centres undefined)	3	2	6	-7	20	8	nt
CCn1c(C)c(Br)c(=O)c(C(=O)OC)c1-c1ccc(Cl)cc1	-2	2	6	4	-4	2	nt
CCOc1ccc(S(=O)(=O)/N=C(/Nc2ccc(S(N)(=O)=O)cc2)c2ccccc2)cc1	-5	4	9	8	7	44*	23
COc1ccc(-c2nnc(SCC(=O)N3CCCC3)o2)c(OC)c1	0	2	-7	12	-6	7	nt
CC(=O)c1cccc(NC(=O)COC(=O)c2n[nH]c3ccccc23)c1	1	-8	0	10	4	47*	39*
O=C(Nc1ccc(Oc2ccccc2)cc1)N[C@@H](Cc1ccccc1)C(=O)O	-1	5	5	-13	1	4	nt
O=C(COC(=O)c1cc(S(=O)(=O)NCc2ccccc2)ccc1O)c1cc2ccccc2o1	-19	15	5	-13	23	58*	48*
Cc1ccc(C(=O)c2ccccc2C(=O)OCC(=O)NCCc2ccc(Cl)cc2Cl)cc1	-1	2	3	-3	5	46*	49*
COc1ccc(C(=O)O/N=C(/C)c2cccs2)cc1	6	20	5	4	2	64*	55*
Cc1cc(/C=C2\Sc3ccccc3N2C)cc(C)[n+]1CC1CCCO1 (centres undefined)	8	nt	nt	2	nt	nt	nt
CC1CCC(NC(=O)COC(=O)C2CC3CCCC(C2)C3=O)CC1 (centres undefined)	-2	8	4	-10	3	62*	48*
O=C(c1ccco1)N1CCN(C(=O)c2ccc(-c3ccccc3Cl)o2)CC1	0	2	-5	-6	4	11	nt
O=C(COC(=O)c1ccccc1)NC1CCCCCC1	-12	7	8	15	4	86*	78*
O=C(COC(=O)c1n[nH]c2ccccc12)NC1CCCCC1	-2	-11	3	-1	-9	80*	68*
CSc1ccc(/C=C(\NC(=O)c2ccccc2)C(=O)NCCN2CCOCC2)cc1	-7	7	-1	14	6	5	nt
O=C(O)c1cccc(S(=O)(=O)N(Cc2ccccc2)c2ccccc2Cl)c1	-2	nt	8	-2	19	5	nt
O=C1NC[C@H](Cc2ccccc2)N(CC2CCN(CCC34CC5CC(CC(C5)C3)C4)CC2)C1=O	3	nt	5	-3	2	4	nt
Cc1noc(C)c1C(=O)OCC(=O)Nc1cccc(S(=O)(=O)N(C)C)c1	-10	0	1	5	1	4	nt
CN=c1sc(C(=O)Nc2ccccc2)c(C)n1C	-16	4	2	-6	4	4	nt
O=C(COC(=O)c1c(Cl)cccc1Cl)Nc1ccccc1Br	-1	4	-7	-11	4	3	nt
O=C(O)COc1ccccc1/C=C1\SC(=S)N(/N=C/c2ccccc2O)C1=O	0	2	14	10	4	42*	32*
